Experimental data published in ChEMBL document CHEMBL3603779, “Identification and Optimization of Benzimidazole Sulfonamides as Orally Bioavailable Sphingosine 1-Phosphate Receptor 1 Antagonists with in Vivo Activity” (J Med Chem, 2015).
One block for each molecule: values may come before it. Calls of active or inactive are those of the source. The calls are words filed in the database; no cut-off is given here.

How the values were obtained:
Calu-6 [1] = experiment: Increase in pulmonary vascular permeability in tumor of human Calu6 cells xenografted NCr mouse assessed as induction of capillary leakage in at 50 mg/kg, po by Evans blue dye assay; assay type: functional, organism-based
[2] = Volume of distribution at steady state in Han Wistar rat at 4 mg/kg, iv by LCMS/MS method; assay type: ADME, organism-based; conditions: in vivo, read-out: Vdss
Mus musculus [3] = experiment: Increase in pulmonary vascular permeability in NCr mouse lung assessed as induction of capillary leakage in at 50 mg/kg, po administered a single oral dose by Evans blue dye assay; assay type: functional, organism-based
Procedure, shortened: (§1)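 Female NCr nude mice (4 per cohort) given a single oral dose, 20 or 50 mg/kg, or vehicle (0.5% HPMC, 0.1% Tween 80). Evans blue dye (20 mg/kg) injected 1 h later. After 30 min, mice anesthetized and perfused with 0.9% saline; lung dye measured by spectrophotometry and normalized to vehicle-treated animals.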

[4] = Oral bioavailability in beagle dog at 5 mg/kg by LCMS/MS method; assay type: ADME, organism-based, Canis lupus familiaris; conditions: in vivo
[5] = Clearance in beagle dog at 2 mg/kg, iv by LCMS/MS method; assay type: ADME, organism-based, Canis lupus familiaris; conditions: in vivo
[6] = Clearance in Han Wistar rat at 4 mg/kg, iv by LCMS/MS method; assay type: ADME, organism-based; conditions: in vivo
COLO 205 [7] = experiment: Increase in pulmonary vascular permeability in tumor of human COLO205 cells xenografted NCr mouse assessed as induction of capillary leakage in at 50 mg/kg, po by Evans blue dye assay; assay type: functional, organism-based
[8] = Cmax in beagle dog at 5 mg/kg, po by LCMS/MS method; assay type: ADME, organism-based, Canis lupus familiaris; design: dose 5 mg/kg, route oral; conditions: in vivo
[9] = Antitiumor activity against human Calu6 cells xenografted in NCr mouse assessed as tumor growth at 50 mg/kg, po bid dosed on day 11 to 33; assay type: functional; conditions: Calu-6, po, read-out: GI
Procedure, shortened: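 Calu6 xenografts in female NCr-nude mice, oral dosing twice daily. Schedules: 20 mg/kg BID on days 13-32, or 50 mg/kg BID on days 11-33. Vehicle (HPMC) controls n=20, treated n=14. Tumor volume compared with controls.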

[10] = Half life in beagle dog at 2 mg/kg, iv by LCMS/MS method; assay type: ADME, organism-based, Canis lupus familiaris; conditions: in vivo
[11] = Volume of distribution at steady state in beagle dog at 2 mg/kg, iv by LCMS/MS method; assay type: ADME, organism-based, Canis lupus familiaris; conditions: in vivo, read-out: Vdss
[12] = Volume of distribution at steady state in beagle dog at 2.5 mg/kg, iv; assay type: ADME, organism-based, Canis lupus familiaris; conditions: in vivo, read-out: Vdss
Calu-6 [13] = experiment: Increase in pulmonary vascular permeability in tumor of human Calu6 cells xenografted NCr mouse assessed as induction of capillary leakage in at 20 mg/kg, po by Evans blue dye assay; assay type: functional, organism-based
[14] = target: Voltage-gated inwardly rectifying potassium channel KCNH2 (Homo sapiens, UniProt Q12809)
Mus musculus [15] = experiment: Increase in pulmonary vascular permeability in NCr mouse lung assessed as induction of capillary leakage in at 20 mg/kg, po administered a single oral dose by Evans blue dye assay; assay type: functional, organism-based; procedure, shortened: as §1
[16] = Volume of distribution at steady state in Han Wistar rat at 3 mg/kg, iv by LCMS/MS method; assay type: ADME, organism-based; conditions: in vivo, read-out: Vdss
[17] = Clearance in Han Wistar rat at 3 mg/kg, iv by LCMS/MS method; assay type: ADME, organism-based; conditions: in vivo
[18] = Half life in beagle dog at 2.5 mg/kg, iv by LCMS/MS method; assay type: ADME, organism-based, Canis lupus familiaris; conditions: in vivo
[19] = Half life in Han Wistar rat at 3 mg/kg, iv by LCMS/MS method; assay type: ADME, organism-based; conditions: in vivo
[20] = Oral bioavailability in beagle dog at 10 mg/kg by LCMS/MS method; assay type: ADME, organism-based, Canis lupus familiaris; conditions: in vivo
[21] = Cmax in beagle dog at 10 mg/kg, po by LCMS/MS method; assay type: ADME, organism-based, Canis lupus familiaris; design: dose 10 mg/kg, route oral; conditions: in vivo
Calu-6 [22] = experiment: Antitiumor activity against human Calu6 cells xenografted in NCr mouse assessed as tumor growth at 20 mg/kg, po bid dosed on day 13 to 32
COLO 205 [23] = experiment: Increase in pulmonary vascular permeability in tumor of human COLO205 cells xenografted NCr mouse assessed as induction of capillary leakage in at 20 mg/kg, po by Evans blue dye assay; assay type: functional, organism-based

Chain of Voltage-gated inwardly rectifying potassium channel KCNH2 (Q12809 whole entry): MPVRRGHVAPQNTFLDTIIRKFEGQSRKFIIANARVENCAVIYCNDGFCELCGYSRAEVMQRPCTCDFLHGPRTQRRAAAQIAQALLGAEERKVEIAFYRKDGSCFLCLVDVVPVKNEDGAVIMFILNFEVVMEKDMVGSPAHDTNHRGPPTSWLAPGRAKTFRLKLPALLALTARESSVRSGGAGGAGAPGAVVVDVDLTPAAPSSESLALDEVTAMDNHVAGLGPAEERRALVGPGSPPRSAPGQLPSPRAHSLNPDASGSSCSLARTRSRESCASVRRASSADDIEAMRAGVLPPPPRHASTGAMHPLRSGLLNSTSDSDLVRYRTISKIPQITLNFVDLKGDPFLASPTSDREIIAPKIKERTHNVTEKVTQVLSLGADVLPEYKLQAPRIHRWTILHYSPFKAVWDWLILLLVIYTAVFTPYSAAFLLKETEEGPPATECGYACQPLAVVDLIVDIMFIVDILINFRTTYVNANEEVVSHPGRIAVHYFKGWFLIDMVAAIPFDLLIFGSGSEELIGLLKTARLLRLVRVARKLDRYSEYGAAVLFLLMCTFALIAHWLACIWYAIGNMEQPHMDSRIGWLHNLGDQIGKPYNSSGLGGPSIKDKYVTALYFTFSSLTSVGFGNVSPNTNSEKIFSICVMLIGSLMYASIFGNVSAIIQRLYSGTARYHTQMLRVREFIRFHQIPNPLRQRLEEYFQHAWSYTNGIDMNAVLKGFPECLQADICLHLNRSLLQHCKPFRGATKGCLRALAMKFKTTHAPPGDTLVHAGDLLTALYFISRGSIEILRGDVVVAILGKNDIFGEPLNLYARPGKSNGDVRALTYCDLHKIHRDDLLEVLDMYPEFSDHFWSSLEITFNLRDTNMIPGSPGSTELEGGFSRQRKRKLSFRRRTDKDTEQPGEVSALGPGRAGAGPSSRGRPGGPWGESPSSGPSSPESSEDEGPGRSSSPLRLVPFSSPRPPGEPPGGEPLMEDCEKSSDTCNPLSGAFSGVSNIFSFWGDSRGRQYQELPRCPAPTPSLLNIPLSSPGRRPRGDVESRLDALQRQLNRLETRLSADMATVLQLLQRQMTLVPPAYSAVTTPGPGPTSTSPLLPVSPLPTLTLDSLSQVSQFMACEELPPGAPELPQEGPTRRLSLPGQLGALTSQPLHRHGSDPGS

- Vd [2]: 1.3 L/kg
- bioavailability [4]: 71%
- clearance [5]: 2 mL/min/kg
- clearance [6]: 10 mL/min/kg
- Cmax [8]: 10.7 µM
- half-life [10]: 4.6 h
- Vd [11]: 0.7 L/kg
Structure (SMILES): CCn1c([C@@H](C)NS(=O)(=O)c2ccc(C#N)nc2)nc2cnc(C3CC3)cc21
- Activity (Calu-6 [1]): inactive
- Activity (Mus musculus [3]): Active
- Activity (COLO 205 [7]): inactive
- inhibition in vivo at 50 mg/kg [9]: 32%

- Vd [12]: 0.6 L/kg
- Vd [16]: 1.2 L/kg
- clearance [17]: 8 mL/min/kg
- half-life [18]: 4.9 h
- half-life [19]: 2.4 h
- bioavailability [20]: 81%
- Cmax [21]: 31.1 µM
Structure (SMILES): CCn1c([C@@H](C)NS(=O)(=O)c2ccc(C#N)nc2)nc2cnc(C(F)(F)F)cc21
- Activity (Calu-6 [13]): inactive
- IC50 [14]: > 200 µM
- Activity (Mus musculus [15]): Active
- growth inhibition (GI) (Calu-6 [22]): inactive
- Activity (COLO 205 [23]): inactive
